Source: ChEMBL document CHEMBL1139875, “Discovery of 4-aminobutyric acid derivatives possessing anticonvulsant and antinociceptive activities: a hybrid pharmacophore approach” (2007)
Activity calls are given as the source filed them. The calls are words filed in the database; no cut-off is given here.

What was measured:
Mus musculus [1] = test: Anticonvulsant activity in Swiss Albino mouse at 300 mg/kg, ip after 0.5 hr by MES test; assay type: functional, organism-based; design: dose 300 mg/kg
Procedure, shortened: (§1)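 Mice (Swiss, 20-25 g) given i.p. doses of 30, 100 and 300 mg/kg under ADD program protocols, three per group, examined at 0.5 and 4 h in MES, scPTZ, scSTY or scPIC seizure tests. Value is the minimum dose protecting half or more of the mice.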

Mus musculus [2] = test: Anticonvulsant activity in Swiss Albino mouse at 300 mg/kg, ip after 4 hrs by MES test; assay type: functional, organism-based; design: dose 300 mg/kg; procedure, shortened: as §1
Mus musculus [3] = test: Anticonvulsant activity in Swiss Albino mouse at 300 mg/kg, ip after 0.5 hr by scPTZ test; assay type: functional, organism-based; design: dose 300 mg/kg; procedure, shortened: as §1
Mus musculus [4] = test: Anticonvulsant activity in Swiss Albino mouse at 300 mg/kg, ip after 0.5 hr by scSTY test; assay type: functional, organism-based; design: dose 300 mg/kg; procedure, shortened: as §1
Mus musculus [5] = test: Anticonvulsant activity in Swiss Albino mouse at 300 mg/kg, ip after 4 hrs by scSTY test; assay type: functional, organism-based; design: dose 300 mg/kg; procedure, shortened: as §1
Mus musculus [6] = test: Anticonvulsant activity in Swiss Albino mouse at 300 mg/kg, ip after 0.5 hr by scPIC test; assay type: functional, organism-based; design: dose 300 mg/kg; procedure, shortened: as §1
Mus musculus [7] = test: Anticonvulsant activity in Swiss Albino mouse at 300 mg/kg, ip after 4 hrs by scPIC test; assay type: functional, organism-based; design: dose 300 mg/kg; procedure, shortened: as §1
Mus musculus [8] = test: Neurotoxicity in Swiss Albino mouse at 300 mg/kg, ip after 0.5 hr by rotarod test; assay type: functional, organism-based; design: dose 300 mg/kg
Procedure, shortened: (§2)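 Swiss mice (20-25 g) are trained on an accelerating rotorod (10 rpm, 3.2 cm rod), then injected i.p. at 30, 100 or 300 mg/kg, with three per group. Neurotoxicity means failure to keep equilibrium for at least 1 min in each of three trials, checked at 0.5 and 4 h. The value reported is the minimum dose affecting half or more of the mice.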

Mus musculus [9] = test: Neurotoxicity in Swiss Albino mouse at 300 mg/kg, ip after 4 hrs by rotarod test; assay type: functional, organism-based; design: dose 300 mg/kg; procedure, shortened: as §2
Mus musculus [10] = test: Analgesic activity in Swiss Albino mouse assessed as number of acetic acid-induced writhing per 30 min after 100 mg/kg, ip; assay type: functional; settings: route intraperitoneal
Procedure, shortened: (§3)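 Mice in groups of six dosed i.p. at 100 mg/kg, controls receiving 30% v/v PEG 400 in water. Writhing induced by i.p. 0.1 mL of 3% v/v acetic acid 1 h after drug. Writhes (abdominal stretch with at least one hind limb extended) counted over 30 min; % inhibition calculated. Mean ± SEM, Student's t test.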

Mus musculus [11] = test: Analgesic activity in Swiss Albino mouse assessed as inhibition of acetic acid-induced writhing responses at 100 mg/kg, ip; assay type: functional; settings: route intraperitoneal; procedure, shortened: as §3
Rattus norvegicus [12] = test: Anti-dynamic allodynia effect in Sprague-Dawley rat SNL model assessed as latency to paw withdrawal 100 mg/kg, ip after 0.5 hr; assay type: functional; settings: route intraperitoneal
Procedure, shortened: (§4)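 Left L5 spinal nerve ligation rats, tested preoperatively and 9 days postoperatively, then given 100 mg/kg i.p. (vehicle 30% v/v PEG 400 in water). After 10 min acclimatization, plantar surface of affected paw stroked mildly with a cotton-bud; paw lift response recorded. n = 4; retested 0.5-2.5 h post-dose.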

Rattus norvegicus [13] = test: Anti-dynamic allodynia effect in Sprague-Dawley rat SNL model assessed as latency to paw withdrawal 100 mg/kg, ip after 1 hr; assay type: functional; settings: route intraperitoneal; procedure, shortened: as §4
Rattus norvegicus [14] = test: Anti-dynamic allodynia effect in Sprague-Dawley rat SNL model assessed as latency to paw withdrawal 100 mg/kg, ip after 1.5 hrs; assay type: functional; settings: route intraperitoneal; procedure, shortened: as §4
Rattus norvegicus [15] = test: Anti-dynamic allodynia effect in Sprague-Dawley rat SNL model assessed as latency to paw withdrawal 100 mg/kg, ip after 2 hrs; assay type: functional; settings: route intraperitoneal; procedure, shortened: as §4
Rattus norvegicus [16] = test: Anti-dynamic allodynia effect in Sprague-Dawley rat SNL model assessed as latency to paw withdrawal 100 mg/kg, ip after 2.5 hrs; assay type: functional; settings: route intraperitoneal; procedure, shortened: as §4
Rattus norvegicus [17] = test: Anti-cold allodynia effect in Sprague-Dawley rat SNL model assessed as duration of paw withdrawal 100 mg/kg, ip after 0.5 hr; assay type: functional; settings: route intraperitoneal
Procedure, shortened: (§5)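 Left L5 spinal nerve ligation under pentobarbital (65 mg/kg i.p.). Allodynic rats dosed i.p. 100 mg/kg, vehicle 30% v/v PEG 400 in water. Acetone (100-200 µL) misted onto midplantar affected paw after 10 min acclimatization; paw withdrawal duration, mean of three samples at least 3 min apart; n = 4 rats.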

Rattus norvegicus [18] = test: Anti-cold allodynia effect in Sprague-Dawley rat SNL model assessed as duration of paw withdrawal 100 mg/kg, ip after 1 hrs; assay type: functional; settings: route intraperitoneal; procedure, shortened: as §5
Rattus norvegicus [19] = test: Anti-cold allodynia effect in Sprague-Dawley rat SNL model assessed as duration of paw withdrawal 100 mg/kg, ip after 1.5 hrs; assay type: functional; settings: route intraperitoneal; procedure, shortened: as §5
Rattus norvegicus [20] = test: Anti-cold allodynia effect in Sprague-Dawley rat SNL model assessed as duration of paw withdrawal 100 mg/kg, ip after 2 hrs; assay type: functional; settings: route intraperitoneal; procedure, shortened: as §5
Rattus norvegicus [21] = test: Anti-cold allodynia effect in Sprague-Dawley rat SNL model assessed as duration of paw withdrawal 100 mg/kg, ip after 2.5 hrs; assay type: functional; settings: route intraperitoneal; procedure, shortened: as §5
Rattus norvegicus [22] = test: Antihyperalgesic effects in Sprague-Dawley rat CCI model assessed as duration of paw withdrawal at 100 mg/kg, ip after 0.5 hr; assay type: functional; settings: route intraperitoneal
Rattus norvegicus [23] = test: Antihyperalgesic effects in Sprague-Dawley rat CCI model assessed as duration of paw withdrawal at 100 mg/kg, ip after 1 hr; assay type: functional; settings: route intraperitoneal
Rattus norvegicus [24] = test: Antihyperalgesic effects in Sprague-Dawley rat CCI model assessed as duration of paw withdrawal at 100 mg/kg, ip after 1.5 hrs; assay type: functional; settings: route intraperitoneal
Rattus norvegicus [25] = test: Antihyperalgesic effects in Sprague-Dawley rat CCI model assessed as duration of paw withdrawal at 100 mg/kg, ip after 2 hrs; assay type: functional; settings: route intraperitoneal
Rattus norvegicus [26] = test: Antihyperalgesic effects in Sprague-Dawley rat CCI model assessed as duration of paw withdrawal at 100 mg/kg, ip after 2.5 hrs; assay type: functional; settings: route intraperitoneal
Rattus norvegicus [27] = test: Effect on spontaneous pain in Sprague-Dawley rat SNL model assessed as duration of paw withdrawal at 100 mg/kg, ip after 0.5 hr; assay type: functional; settings: route intraperitoneal
Procedure, shortened: (§6)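 Rats underwent left L5 spinal nerve ligation (Kim and Chung) under i.p. pentobarbital (65 mg/kg). Spontaneous pain is recorded for 5 min after 10 min acclimatization, as cumulative duration the ipsilateral paw is lifted, excluding locomotor lifts. Dosing is 100 mg/kg i.p. in 30% v/v PEG 400/water, with testing at 0.5–2.5 h. Four rats, mean ± SEM versus predrug, one-way ANOVA with Bonferroni.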

Rattus norvegicus [28] = test: Effect on spontaneous pain in Sprague-Dawley rat SNL model assessed as duration of paw withdrawal at 100 mg/kg, ip after 1 hr; assay type: functional; settings: route intraperitoneal; procedure, shortened: as §6
Rattus norvegicus [29] = test: Effect on spontaneous pain in Sprague-Dawley rat SNL model assessed as duration of paw withdrawal at 100 mg/kg, ip after 1.5 hrs; assay type: functional; settings: route intraperitoneal; procedure, shortened: as §6
Rattus norvegicus [30] = test: Effect on spontaneous pain in Sprague-Dawley rat SNL model assessed as duration of paw withdrawal at 100 mg/kg, ip after 2 hrs; assay type: functional; settings: route intraperitoneal; procedure, shortened: as §6
Rattus norvegicus [31] = test: Effect on spontaneous pain in Sprague-Dawley rat SNL model assessed as duration of paw withdrawal at 100 mg/kg, ip after 2.5 hrs; assay type: functional; settings: route intraperitoneal; procedure, shortened: as §6
Rattus norvegicus [32] = organism: Rattus norvegicus; test: Anti-dynamic allodynic effect in Sprague-Dawley rat CCI model assessed as latency to paw withdrawal after 0.5 hr; assay type: functional
Procedure, shortened: (§7)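 Rats with sciatic nerve chronic constriction injury (pentobarbital 65 mg/kg i.p. anaesthesia), baseline and day 9 testing, then drug per randomization table. After 10 min acclimatization, affected plantar surface stroked mildly with a cotton-bud; paw lift recorded. n = 4; retested 0.5-2.5 h post-dose.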

Rattus norvegicus [33] = organism: Rattus norvegicus; test: Anti-dynamic allodynic effect in Sprague-Dawley rat CCI model assessed as latency to paw withdrawal after 1 hr; assay type: functional; procedure, shortened: as §7
Rattus norvegicus [34] = organism: Rattus norvegicus; test: Anti-dynamic allodynic effect in Sprague-Dawley rat CCI model assessed as latency to paw withdrawal after 1.5 hr; assay type: functional; procedure, shortened: as §7
Rattus norvegicus [35] = organism: Rattus norvegicus; test: Anti-dynamic allodynic effect in Sprague-Dawley rat CCI model assessed as latency to paw withdrawal after 2 hr; assay type: functional; procedure, shortened: as §7
Rattus norvegicus [36] = organism: Rattus norvegicus; test: Anti-dynamic allodynic effect in Sprague-Dawley rat CCI model assessed as latency to paw withdrawal after 2.5 hr; assay type: functional; procedure, shortened: as §7

Q: For `O=C(O)CCCNC(=O)N/N=C(\c1ccccc1)c1ccc(Br)cc1`, which Activity (Mus musculus [1]) is on record?
A: Its Activity is “Active”.

Q: What about the Activity (Mus musculus [2]) of the same molecule?
A: The Activity was “inactive”.

Q: What about the Activity (Mus musculus [3]) of the same molecule?
A: Its Activity is “inactive”.

Q: What about the Activity (Mus musculus [4]) of the same molecule?
A: Its Activity is “Active”.

Q: And the Activity (Mus musculus [5])?
A: The Activity was “Active”.

Q: What about the Activity (Mus musculus [6]) of the same molecule?
A: The Activity was “inactive”.

Q: What about the Activity (Mus musculus [7]) of the same molecule?
A: Its Activity is “inactive”.

Q: And the Activity (Mus musculus [8])?
A: The Activity was “inactive”.

Q: What about the Activity (Mus musculus [9]) of the same molecule?
A: Its Activity is “inactive”.

Q: What about the Activity (Mus musculus [10]) of the same molecule?
A: Its Activity is 21.

Q: And the inhibition in vivo at 100 mg/kg (Mus musculus [11])?
A: The inhibition in vivo at 100 mg/kg was 89%.

Q: What about the Activity (Rattus norvegicus [12]) of the same molecule?
A: The Activity was 9.8 s.

Q: And the Activity (Rattus norvegicus [13])?
A: The Activity was 10.6 s.

Q: And the Activity (Rattus norvegicus [14])?
A: Its Activity is 10.8 s.

Q: And the Activity (Rattus norvegicus [15])?
A: Its Activity is 10.3 s.

Q: What about the Activity (Rattus norvegicus [16]) of the same molecule?
A: Its Activity is 10.23 s.

Q: What about the Activity (Rattus norvegicus [17]) of the same molecule?
A: The Activity was 19.1 s.

Q: What about the Activity (Rattus norvegicus [18]) of the same molecule?
A: The Activity was 23.8 s.

Q: What about the Activity (Rattus norvegicus [19]) of the same molecule?
A: Its Activity is 11.8 s.

Q: What about the Activity (Rattus norvegicus [20]) of the same molecule?
A: The Activity was 10.8 s.

Q: What about the Activity (Rattus norvegicus [21]) of the same molecule?
A: Its Activity is 10.2 s.

Q: What about the Activity (Rattus norvegicus [22]) of the same molecule?
A: The Activity was 20.5 s.

Q: What about the Activity (Rattus norvegicus [23]) of the same molecule?
A: Its Activity is 8.5 s.

Q: And the Activity (Rattus norvegicus [24])?
A: The Activity was 5.1 s.

Q: What about the Activity (Rattus norvegicus [25]) of the same molecule?
A: Its Activity is 7.3 s.

Q: And the Activity (Rattus norvegicus [26])?
A: Its Activity is 5.6 s.

Q: And the Activity (Rattus norvegicus [27])?
A: The Activity was 25.1 s.

Q: What about the Activity (Rattus norvegicus [28]) of the same molecule?
A: The Activity was 28.5 s.

Q: And the Activity (Rattus norvegicus [29])?
A: Its Activity is 23.1 s.

Q: What about the Activity (Rattus norvegicus [30]) of the same molecule?
A: Its Activity is 10.1 s.

Q: What about the Activity (Rattus norvegicus [31]) of the same molecule?
A: The Activity was 8.7 s.

Q: What about the Activity (Rattus norvegicus [32]) of the same molecule?
A: Its Activity is 11.4 s.

Q: What about the Activity (Rattus norvegicus [33]) of the same molecule?
A: The Activity was 10.3 s.

Q: What about the Activity (Rattus norvegicus [34]) of the same molecule?
A: The Activity was 10.6 s.

Q: And the Activity (Rattus norvegicus [35])?
A: Its Activity is 10.9 s.

Q: What about the Activity (Rattus norvegicus [36]) of the same molecule?
A: Its Activity is 11.3 s.
